Experimental data as given in ChEMBL document CHEMBL3813688, “Synthesis, antitumor activity and mechanism of action of novel 1,3-thiazole derivatives containing hydrazide-hydrazone and carboxamide moiety” (Bioorg Med Chem Lett, 2016).
In brackets after ≈: the same amount, converted by molar mass.

What was measured:
HepG2 [1] = assay: Induction of apoptosis in human HepG2 cells assessed as late apoptotic cells at 0.55 ug/ml after 24 to 48 hrs by Annexin V-FITC/propidium iodide staining based flow cytometry (reference value: 0.1 %); assay type: functional
HepG2 [2] = assay: Induction of apoptosis in human HepG2 cells assessed as necrotic cells at 1.1 ug/ml after 24 to 48 hrs by Annexin V-FITC/propidium iodide staining based flow cytometry (reference value: 1.8 %); assay type: functional
HepG2 [3] = assay: Cell cycle arrest in human HepG2 cells assessed as accumulation at sub-G1 phase at 0.55 ug/ml after 48 hrs by propidium iodide staining based flow cytometry relative to control; assay type: functional
HepG2 [4] = assay: Cell cycle arrest in human HepG2 cells assessed as accumulation at G2 phase at 1.1 ug/ml after 48 hrs by propidium iodide staining based flow cytometry (reference value: 6.89 %); assay type: functional
HepG2 [5] = assay: Cell cycle arrest in human HepG2 cells assessed as accumulation at S phase after 48 hrs by propidium iodide staining based flow cytometry; assay type: functional
HepG2 [6] = assay: Cytotoxicity against human HepG2 cells assessed as cell growth inhibition after 72 hrs by MTT assay; assay type: functional, cell-based; conditions: HepG2, 72 h
How it was run: (§1)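 MTT growth assay in human cancer lines (MCF-7, HepG2, BGC-823, HeLa, A549), 72 h after treatment; 5-fluorouracil as reference. IC50 (μg/mL) taken as concentration giving 50% growth inhibition versus untreated control.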

HepG2 [7] = assay: Cell cycle arrest in human HepG2 cells assessed as accumulation at G1 phase at 1.1 ug/ml after 48 hrs by propidium iodide staining based flow cytometry (reference value: 57.68 %); assay type: functional
HepG2 [8] = assay: Cytotoxicity against human HepG2 cells assessed as cell growth inhibition at 20 ug/ml after 72 hrs by MTT assay; assay type: functional; conditions: HepG2, 72 h, read-out: GI
HepG2 [9] = assay: Cell cycle arrest in human HepG2 cells assessed as accumulation at S phase at 0.55 ug/ml after 48 hrs by propidium iodide staining based flow cytometry (reference value: 35.42 %); assay type: functional
HepG2 [10] = assay: Induction of apoptosis in human HepG2 cells assessed as viable cells at 0.55 ug/ml after 24 to 48 hrs by Annexin V-FITC/propidium iodide staining based flow cytometry (reference value: 95.6 %); assay type: functional; conditions: read-out: Activity
HepG2 [11] = assay: Induction of apoptosis in human HepG2 cells assessed as late apoptotic cells at 1.1 ug/ml after 24 to 48 hrs by Annexin V-FITC/propidium iodide staining based flow cytometry (reference value: 0.1 %); assay type: functional
[12] = Cytotoxicity against human HL7702 cells assessed as cell growth inhibition after 72 hrs by MTT assay; assay type: cell-based; conditions: L02, 72 h
HeLa = assay: Cytotoxicity against human HeLa cells assessed as cell growth inhibition after 72 hrs by MTT assay; assay type: functional, cell-based; how it was run: as §1
HepG2 [13] = assay: Induction of apoptosis in human HepG2 cells assessed as early apoptotic cells at 1.1 ug/ml after 24 to 48 hrs by Annexin V-FITC/propidium iodide staining based flow cytometry (reference value: 2.5 %); assay type: functional
HepG2 [14] = assay: Induction of apoptosis in human HepG2 cells assessed as necrotic cells at 0.55 ug/ml after 24 to 48 hrs by Annexin V-FITC/propidium iodide staining based flow cytometry (reference value: 1.8 %); assay type: functional
MCF7 = assay: Cytotoxicity against human MCF7 cells assessed as cell growth inhibition after 72 hrs by MTT assay; assay type: functional, cell-based; conditions: MCF7, 72 h; how it was run: as §1
A549 = assay: Cytotoxicity against human A549 cells assessed as cell growth inhibition after 72 hrs by MTT assay; assay type: functional, cell-based; conditions: A549, 72 h; how it was run: as §1
HepG2 [15] = assay: Cell cycle arrest in human HepG2 cells assessed as accumulation at G1 phase at 0.55 ug/ml after 48 hrs by propidium iodide staining based flow cytometry (reference value: 57.68 %); assay type: functional
HepG2 [16] = assay: Cell cycle arrest in human HepG2 cells assessed as accumulation at G2 phase at 0.55 ug/ml after 48 hrs by propidium iodide staining based flow cytometry (reference value: 6.89 %); assay type: functional
HepG2 [17] = assay: Cell cycle arrest in human HepG2 cells assessed as accumulation at sub-G1 phase at 1.1 ug/ml after 48 hrs by propidium iodide staining based flow cytometry relative to control; assay type: functional
HepG2 [18] = assay: Induction of apoptosis in human HepG2 cells assessed as viable cells at 1.1 ug/ml after 24 to 48 hrs by Annexin V-FITC/propidium iodide staining based flow cytometry (reference value: 95.6 %); assay type: functional; conditions: read-out: Activity
HepG2 [19] = assay: Cell cycle arrest in human HepG2 cells assessed as accumulation at S phase at 1.1 ug/ml after 48 hrs by propidium iodide staining based flow cytometry (reference value: 35.42 %); assay type: functional
[20] = Cytotoxicity against human BCG823 cells assessed as cell growth inhibition after 72 hrs by MTT assay; assay type: functional, cell-based; conditions: BCG823, 72 h; how it was run: as §1
HepG2 [21] = assay: Induction of apoptosis in human HepG2 cells assessed as early apoptotic cells at 0.55 ug/ml after 24 to 48 hrs by Annexin V-FITC/propidium iodide staining based flow cytometry (reference value: 2.5 %); assay type: functional

**Q.** Which results are given for `Cc1nc(N(C)C(=O)NC(=O)c2c(F)cccc2F)sc1C(=O)N/N=C/c1ccccc1C(F)(F)F`?
**A.** Activity (HepG2 [1]): 0.4%; Activity (HepG2 [2]): 2.3%; Activity (HepG2 [3]): 34.5%; Activity (HepG2 [4]): 0%; Activity (HepG2 [5]): Dose-dependent effect; IC50 (HepG2 [6]): 1.11 µg/mL (≈ 2.11 µM); Activity (HepG2 [7]): 11.83%; inhibition of growth at 20 µg/mL (HepG2 [8]): 90%; Activity (HepG2 [9]): 56.87%; viability at 0.55 µg/mL (HepG2 [10]): 91.2%; Activity (HepG2 [11]): 0.3%; IC50 [12]: 9.43 µg/mL (≈ 17.9 µM); IC50 (HeLa): 6.51 µg/mL (≈ 12.4 µM); Activity (HepG2 [13]): 16.5%; Activity (HepG2 [14]): 1.4%; IC50 (MCF7): 7.34 µg/mL (≈ 14 µM); IC50 (A549): 5.43 µg/mL (≈ 10.3 µM); Activity (HepG2 [15]): 41.02%; Activity (HepG2 [16]): 2.11%; Activity (HepG2 [17]): 66.72%; viability at 1.1 µg/mL (HepG2 [18]): 80.9%; Activity (HepG2 [19]): 88.17%; IC50 [20]: 7.88 µg/mL (≈ 15 µM); Activity (HepG2 [21]): 7%
